Shown is part of a subset that was picked to be rich in hits.
INS promoter act: activators of insulin promoter-driven GFP, primary screen, imaging, TRM-6 cells, eGFP reporter, cell count; activation, % at 2 µM; AID 1296, 2008; actives 0.81% (n = 130,000); plate-scaled: unstimulated 0, stimulated control 100;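 active = activation at 2 µM above a set limit, confirmed on inspection of the cell images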;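 also: share of cells whose green reporter signal exceeds an intensity cutoff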
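Test system: human fetal islet-derived TRM-6 cells with tamoxifen-inducible insulin promoter–eGFP reporter. Compound dosing: 2 µM final, single concentration. Incubation: tamoxifen pre-incubation 15 h overnight, then compound exposure 48 h at 37 °C. Signal: fixed-cell fluorescence microscopy, eGFP plus Hoechst.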
The depositor's hits bear a star.

SMILES	INS promoter act
NS(=O)(=O)c1ccc(NC(=S)N2CCN(c3ccccc3Cl)CC2)cc1	-5
Cc1ccccc1NC(=S)N(CCc1c(C)[nH]c2ccc(F)cc12)Cc1cccnc1	0
O=C(Nc1cccc2ccccc12)c1cn(-c2ccccc2)nc1-c1cccs1	8
C=CCn1c(=O)c2ccccc2n2c(SCC(N)=O)nnc12	9
CC(=O)Nc1ccc(S(=O)(=O)N(C)CC(=O)OCC(=O)c2cc(C)n(-c3ccc4c(c3)OCO4)c2C)cc1	3
O=C1C=C(NCCN2CCOCC2)CC(c2ccccc2)C1 (centres undefined)	-8
COc1cc(/C=N/Nc2nc(N3CCCC3)nc(N3CCCC3)n2)ccc1O	0
O=C(CN1CCCc2ccccc21)NCCc1ccc(Cl)cc1	300*
CCOC(=O)CN1C(=O)S/C(=C/c2cc(C)n(C)c2C)C1=O	2
O=C1c2ccsc2SCCN1Cc1c(Cl)cccc1Cl	107
Cc1cc(C)cc(NC(=S)N2CCC(N(C)CC3CCCO3)CC2)c1 (centres undefined)	0
COc1ccccc1-c1nc(S(=O)(=O)c2ccc(Cl)cc2)c(N(C)C)o1	471*
O=C(CSc1ncc(-c2ccccc2)n1-c1ccccc1)NCc1ccco1	3
Cc1cc(C)n(C(=O)CCCCCCCCC(=O)n2nc(C)cc2C)n1	8
CCOc1ccccc1Nc1nc(N)nc(CN2CCCCC2C)n1 (centres undefined)	8
CCNS(=O)(=O)c1ccc(NC(=O)c2ccccc2OCC)cc1	206
CCc1cc2c(=O)c(-c3nc(C)cs3)coc2cc1OC(C)C(=O)NCCO (centres undefined)	-7
COc1cccc(/C=N/NC(=O)C(=O)N/N=C/c2cccc(OC)c2OC)c1OC	0
COc1ccc(OC)c(/C=N/N(C)c2ccccc2)c1	132*
COc1cc(/C=N/c2oc(-c3ccccc3)cc2C#N)ccc1O	8
CCn1c(Cc2ccccc2)nnc1SCC(=O)Nc1ccc(N2CCOCC2)c(Cl)c1	377
CCc1cc2c(SCC(=O)c3ccc(Cl)s3)ncnc2s1	-7
CCCCOc1ccccc1C1C(C(N)=O)=C(C)Nc2nnnn21 (centres undefined)	493*
COC(=O)CC(c1ccc(C(C)C)cc1)n1cccc1 (centres undefined)	7
CCCCN1C(=O)C(CC(=O)NCC)SC1=Nc1ccccc1 (centres undefined)	450*
SMILES	INS promoter act
CC(C)(C)N1C(=O)c2ccc(C(=O)NCc3ccco3)cc2C1=O	304
CCOC(=O)c1cc(C(C)(C)C)oc1CNC(=O)c1c(C)oc2c1CCCC2	493*
CC(=O)c1ccc(NC(=O)Nc2ccccc2)cc1	0
N#CCCn1ncn(-c2ccccc2)c1=S	173*
COc1ccc(NS(=O)(=O)c2cccc(NC(=O)c3cnccn3)c2)cc1Br	-5
CC(C)(C)C(=O)Nc1cc(C(F)(F)F)ccc1N1CCOCC1	-14
CCC(=O)/C=C1/Sc2ccccc2N1CC	329
COCCn1c(SCc2c(F)cccc2Cl)nc2c1c(=O)[nH]c(=O)n2C	142
CCCCc1ccc(N2C(=O)[C@@H]3C(CC(N)=O)NC4(C(=O)Nc5ccc(F)cc54)[C@@H]3C2=O)cc1 (some centres undefined)	9
CCSc1nnc(NC(=O)c2ccccn2)s1	178
COc1cc2c(cc1OC)C(C(=O)Nc1cccc(C)n1)C(c1cccnc1)N(C)C2=O (centres undefined)	0
COc1ccccc1/C=C/C(=O)N1CCC(c2ccccc2)C1 (centres undefined)	3
Cc1c(Cl)cccc1NCC(=O)NN=C1CCCC1	337*
CCN(CC)c1ccc2c(Cl)c(Br)c(=O)oc2c1	133*
C/C(=N\OCC(=O)N/N=C/c1ccccc1)c1cccs1	-9
Cc1cc(C)c(N2CCN(S(=O)(=O)N3CCCCCC3)CC2)c(C)c1	-4
C[C@H](CO)NC(=O)[C@H](C)[C@H]1C[C@]1(C)[C@H](NC(=O)OCc1ccccc1)c1ccccc1	0
C=CCNC(=O)CC1C(=O)NCCN1Cc1c(F)cccc1Cl (centres undefined)	4
CCOC(=O)/C(C#N)=C\c1cc(C)n(-c2ccccc2)c1C	0
O=C1C2C3C=CC(CC3)C2C(=O)N1c1ccccc1[N+](=O)[O-] (centres undefined)	-7
CC1(C)CC(=O)C2=C(C1)N(c1ccccc1)C(=O)C2(O)C(F)(F)F (centres undefined)	-4
CCOC(=O)c1c(NC(=O)CN2C(=O)NC(C)(c3ccccc3)C2=O)sc(C)c1C (centres undefined)	0
CCOC(=O)N1CCN(C(=O)C2CCN(S(=O)(=O)N3CCCC3)CC2)CC1	0
CNC(=O)CNC(=O)Nc1ccc(Cl)c(Cl)c1	9
Brc1ccc2ncnc(Nc3ccc(N4CCOCC4)cc3)c2c1	-5
SMILES	INS promoter act
CCOC(=O)Cc1csc(NC(=S)NC(=O)c2cccc([N+](=O)[O-])c2)n1	147
COc1ccc(S(=O)(=O)NCCc2ccc(F)cc2)cc1	-91
Cc1ccnc(NC(=O)CS(=O)(=O)Cc2ccccc2)c1	550*
Cc1ccnc(NC(=O)CCC(=O)N(CC(=O)NCc2ccccc2)Cc2cccs2)c1	139
Cc1c(/C(O)=C2/C(=O)C(=O)N(CCN3CCOCC3)C2c2ccccn2)cnn1-c1ccccc1 (centres undefined)	-5
CC(C)(C)c1ccc(OCCNC(=O)c2ncn[nH]2)cc1	-9
CCOc1ccc(N2C(=O)/C(=C/c3cccs3)N(C)C2=S)cc1	0
Cn1c(SCC(=O)NCc2ccco2)nnc1-c1ccccc1	437*
Cc1[nH]c2ccc(-c3n[nH]c(=S)n3-c3ccccc3)cc2c1C	-9
CN1\C(=C/C=C/C=C/C=[N+](C)C)C(C)(C)c2ccccc21	567*
COc1ccc(NC(C)=O)cc1CNC(=O)COc1c(C)c(C)cc(C)c1C	-2
CCOc1cc(C(=O)N(C)c2ccccc2)cc(OCC)c1OCC	158
COc1ccc(OC)c(/C=N/NC(=O)CCCC(=O)Nc2cccc(Br)c2)c1	7
Cc1cc(C)nc(SCC(=O)n2c3c(c4ccccc42)CCCC3)n1	-8
CCCCNC(=O)C1CC(c2ccccc2[N+](=O)[O-])=NO1 (centres undefined)	161*
CCOC(=O)c1sc(=S)n(-c2ccccc2)c1N(C(C)=O)C(C)=O	147
CC(=O)c1ccc(NS(=O)(=O)c2ccc(N)cc2)cc1	-6
Cc1ccc(CN2CCN(/N=C/C=C/c3ccccc3[N+](=O)[O-])CC2)cc1	-73
CCc1ccc(-c2cn(C3CCCCC3)c(=S)[nH]2)cc1	0
COc1cc2c(cc1OC)-c1cc(OCc3ccccc3Cl)nc(=O)n1CC2	-66
Cc1ccc(C)c(NC(=O)CSc2nc3ccc(N4C(=O)c5ccccc5C4=O)cc3s2)c1	3
CCN(C(=O)c1cc(Cl)ccc1OC)c1ccccc1C	543*
COc1cc(CNCc2cccs2)ccc1OCC(N)=O	2
S=c1[nH]nc(-c2ccc3ccccc3n2)n1Cc1ccccc1	-7
CCn1c(CC(=O)Nc2ccc(C)c(Cl)c2)nnc1SCC(=O)Nc1nc(C)cs1	450*
CCOC(=O)N1CCC(Nc2c(-c3ccccc3)c(=O)c2=O)CC1	86*
COc1ccc(CNC(=O)C/C(C)=N/NC(=O)C23CC4CC(CC(C4)C2)C3)cc1	0
COc1ccc(CNc2nc3ccccc3n2CCN2CCOCC2)cc1	462*
